Active and inactive are the calls of the source. The calls are words filed in the database; no cut-off is given here.
Assays:
[1] = tested on: THP-1; assay: Induction of TNFalpha expression in human THP1 cells after 18 hrs by ELISA; assay type: functional, cell-based
Outline: (§1)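 THP-1 cells in RPMI-1640 with 2 mM L-glutamine, antibiotics, 10% FCS; 10⁵ cells/well differentiated with 200 nM TPA for 24 h. Non-adherent cells washed off, 1 h recovery, then stimulated 18 h at indicated concentrations; E. coli Re-LPS or O111:B4 LPS as reference. DMSO stocks diluted in medium, final DMSO ≤0.01%. Supernatants assayed by ELISA.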

[2] = tested on: THP-1; assay: Induction of IL8 expression in human THP1 cells after 18 hrs by ELISA; assay type: functional, cell-based; outline: as §1
[3] = tested on: THP-1; assay: Induction of MCP1 expression in human THP1 cells after 18 hrs by ELISA; assay type: functional, cell-based; outline: as §1
[4] = biological target: Toll-like receptor 4 (Homo sapiens) (UniProt O00206); assay: Agonist activity at human TLR4 in human THP1 cells assessed as induction of MyD88 signaling after 18 hrs by ELISA; assay type: cell-based; details: THP-1
Chain of Toll-like receptor 4 (Homo sapiens) (O00206 whole entry): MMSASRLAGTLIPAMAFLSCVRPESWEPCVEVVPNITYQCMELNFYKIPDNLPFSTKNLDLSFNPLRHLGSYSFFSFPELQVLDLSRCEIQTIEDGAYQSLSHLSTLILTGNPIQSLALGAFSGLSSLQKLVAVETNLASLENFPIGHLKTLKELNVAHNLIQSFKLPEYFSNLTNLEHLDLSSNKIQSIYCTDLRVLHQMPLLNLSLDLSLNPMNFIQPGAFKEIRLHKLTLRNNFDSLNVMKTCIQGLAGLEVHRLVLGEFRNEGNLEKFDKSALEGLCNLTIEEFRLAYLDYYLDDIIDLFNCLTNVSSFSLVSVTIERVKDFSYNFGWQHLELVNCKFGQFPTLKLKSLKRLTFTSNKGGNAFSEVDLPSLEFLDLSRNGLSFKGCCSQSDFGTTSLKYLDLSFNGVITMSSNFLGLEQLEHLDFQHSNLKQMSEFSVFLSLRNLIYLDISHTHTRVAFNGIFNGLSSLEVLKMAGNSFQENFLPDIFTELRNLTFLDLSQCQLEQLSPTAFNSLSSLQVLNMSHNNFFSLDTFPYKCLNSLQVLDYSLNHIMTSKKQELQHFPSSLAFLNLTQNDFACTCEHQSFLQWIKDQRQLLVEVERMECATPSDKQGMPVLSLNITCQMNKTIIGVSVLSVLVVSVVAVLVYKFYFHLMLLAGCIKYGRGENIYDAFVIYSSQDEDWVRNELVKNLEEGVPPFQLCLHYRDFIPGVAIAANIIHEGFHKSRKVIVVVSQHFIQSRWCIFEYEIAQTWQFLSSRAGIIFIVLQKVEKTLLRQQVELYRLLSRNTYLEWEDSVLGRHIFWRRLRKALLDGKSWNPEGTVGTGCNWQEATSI
Outline: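 THP-1 cells were seeded at 10⁵ per well and differentiated to macrophage-like cells with 200 nM TPA for 24 h. Non-adherent cells were washed off, and the remainder rested 1 h in fresh complete RPMI with 10% FCS. Cells were then stimulated for 18 h, and TNF-α, IL-8 and MCP-1 in the supernatants were measured by ELISA.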

[5] = Induction of TNFalpha level in C57BL/6J mouse BMDM at 1 nM after 16 hrs by ELISA; assay type: functional
Outline: (§2)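 C57BL/6J bone marrow cells were differentiated 6 days with 40 ng/mL M-CSF in RPMI with 20% FBS, then seeded at 1 × 10⁶ cells/mL in RPMI with 10% FBS. After 24 h, cells were stimulated for 16 h, with nM concentrations based on compound MW. Supernatant cytokines were measured by ELISA.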

[6] = Induction of IL-6 level in C57BL/6J mouse BMDM at 1 nM after 16 hrs by ELISA; assay type: functional; outline: as §2
[7] = Cytotoxicity against human DC by propidium iodide staining
Outline: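 Immature monocyte-derived DCs were stimulated with compound across a wide concentration range, and cytotoxicity was assessed by propidium iodide staining.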

[8] = tested on: BMDM; assay: Induction of IL-6 level in C57BL/6J mouse BMDM after 16 hrs by ELISA; assay type: functional
Outline: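 Bone marrow flushed from femur and tibia, erythrocytes lysed (0.88% ammonium chloride, 15 min, 37 °C), differentiated 6 days in RPMI/20% FBS with 40 ng/mL M-CSF. Replated at 1 × 10⁶ cells/mL in RPMI/10% FBS, stimulated after 24 h for 16 h. Nanomolar doses calculated from MW. DMSO stocks diluted in medium, final DMSO ≤0.01%. Supernatant IL-6 by ELISA.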

[9] = species: Homo sapiens; assay: Induction of IL6 release in human DC at 1 ng/ml by Luminex
[10] = species: Homo sapiens; assay: Induction of IL12 release in human DC at 1 ng/ml by Luminex
[11] = species: Homo sapiens; assay: Induction of IL10 release in human DC at 1 ng/ml by Luminex
[12] = species: Homo sapiens; assay: Induction of TNFalpha release in human DC at 1 ng/ml by Luminex
[13] = Induction of human DC maturation assessed as upregulation of CD86 at 10 ng/ml after 24 hrs by flow cytometry; assay type: functional
[14] = biological target: Toll-like receptor 4 (Homo sapiens) (UniProt O00206); assay: Agonist activity at human TLR4 expressed in HEK293 cells coexpressed with human MD2/CD14 assessed as activation of NFkappaB signaling at 10 ng/ml after 20 to 24 hrs by NFkappaB reporter assay; assay type: cell-based
Outline: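 HEK-Blue hTLR4 cells (HEK293 co-transfected with hTLR4/MD-2/CD14), 25000 per well, were stimulated with compound diluted in DMEM with 10% FCS (final DMSO ≤0.005–0.01%) for 20–24 h at 37 °C, 5% CO2. Secreted SEAP in the supernatant was read with QUANTI-Blue at 650 nm. Data were pooled from n = 3 independent experiments, SEM.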

[15] = Induction of human DC maturation assessed as upregulation of MHC class 1 at 10 ng/ml after 24 hrs by flow cytometry; assay type: functional
[16] = Induction of human DC maturation assessed as upregulation of MHC class 2 at 10 ng/ml after 24 hrs by flow cytometry; assay type: functional

In the case of `CCCCCCCCCCCCCC(=O)O[C@H](CCCCCCCCCCC)CC(=O)O[C@@H]1[C@@H](NC(=O)C[C@@H](CCCCCCCCCCC)OC(=O)CCCCCCCCCCC)[C@@H](O[C@H]2O[C@H](COP(=O)(O)O)[C@@H](OC(=O)C[C@H](CCCCCCCCCCC)OC(=O)CCCCCCCCC)[C@H](O)[C@@H]2OC)O[C@H](CO)[C@H]1OP(=O)(O)O`, the Activity [1] is reported as “Dose-dependent effect”, the Activity [2] is reported as “Dose-dependent effect” and the Activity [3] is reported as “Active”. For the same compound, the Activity [4] was “Active”, the Activity [5] was 4000 pg/mL and the Activity [6] was 1500 pg/mL. The Activity [7] was “Non-toxic”.

For `CCCCCCCCCCCCCC(=O)O[C@H](CCCCCCCCCCC)CC(=O)O[C@@H]1[C@@H](NC(=O)C[C@@H](CCCCCCCCCCC)OC(=O)CCCCCCCCCCC)[C@@H](O[C@H]2O[C@H](CO)[C@@H](OC(=O)C[C@H](CCCCCCCCCCC)OC(=O)CCCCCCCCCCC)[C@H](O)[C@@H]2OC)O[C@H](CO)[C@H]1OP(=O)(O)O`, the Activity [1] was “inactive”, the Activity [2] was “inactive” and the Activity [3] was “inactive”. For the same compound, the Activity [5] was 500 pg/mL, the Activity [8] was “Dose-dependent effect” and the Activity [7] was “Non-toxic”. For the same compound, the Activity [9] was “inactive”, the Activity [10] was “inactive” and the Activity [11] was “inactive”. The Activity [12] was “inactive”.

In the case of `CCCCCCCCCCCCCC(=O)O[C@H](CCCCCCCCCCC)CC(=O)O[C@@H]1[C@@H](NC(=O)C[C@@H](CCCCCCCCCCC)OC(=O)CCCCCCCCCCC)[C@@H](O[C@H]2O[C@H](COP(=O)(O)O)[C@@H](OC(=O)C[C@H](CCCCCCCCCCC)OC(=O)CCCCCCCCCCC)[C@H](O)[C@@H]2OC)O[C@H](CO)[C@H]1OP(=O)(O)O`, the Activity [13] is reported as “Active”, the Activity [14] is reported as “Active” and the Activity [1] is reported as “Dose-dependent effect”. For the same compound, the Activity [2] was “Dose-dependent effect”, the Activity [3] was “Active” and the Activity [4] was “Active”. The Activity [5] was 4000 pg/mL, the Activity [6] was 1500 pg/mL and the Activity [15] was “Active”. For the same compound, the Activity [16] was “Active”, the Activity [7] was “Non-toxic” and the Activity [9] was “Active”. The Activity [10] was “Active”, the Activity [11] was “Active” and the Activity [12] was “Active”.

Work on `CCCCCCCCCCCCCC(=O)O[C@H](CCCCCCCCCCC)CC(=O)N[C@H]1[C@H](OC[C@H]2O[C@H](OP(=O)(O)O)[C@H](NC(=O)C[C@H](O)CCCCCCCCCCC)[C@@H](OC(=O)C[C@H](O)CCCCCCCCCCC)[C@@H]2O)O[C@H](CO)[C@@H](OP(=O)(O)O)[C@@H]1OC(=O)C[C@@H](CCCCCCCCCCC)OC(=O)CCCCCCCCCCCCC` yielded an Activity [5] of 2000 pg/mL.
